Values after ≈ are worked out from the molar mass of the structure shown. Active and inactive are the calls of the source. No cut-off for these calls is given here.
System: Candida albicans
Assay: Antifungal activity against Candida albicans assessed as zone of inhibition incubated for 18 hrs by spot on lawn assay
Format: functional, organism-based
Conditions: not given
Summary of the method: (§1)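 Overnight LB cultures diluted to OD600 0.01 in 0.7% LB top agar, overlaid on 1.5% LB agar; 5 mg mL−1 aqueous compound spotted at 35, 25, 10 and 5 μg with 1:1 water/methanol vehicle spot; 37 °C, 18 h; inhibition zone diameter measured by ruler.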
For `C#CCCCOC(=O)[C@H]1O[C@@H](n2ccc(N)nc2=O)C=C[C@@H]1NC(=O)C[C@@H](N)CCN(C)C(=N)N`, the Activity was “inactive”.

System: Enterococcus
Assay: Antibacterial activity against vancomycin-resistant Enterococcus assessed as zone of inhibition incubated for 18 hrs by spot on lawn assay
Format: functional, organism-based
Conditions: not given
Summary of the method: (§2)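 Spot-on-lawn assay. Plates of 1.5% agar in LB were overlaid with 0.7% LB agar seeded with overnight culture at 0.01 OD600. Aqueous 5 mg mL−1 solutions were spotted at 35, 25, 10 and 5 μg, with a 1:1 water/methanol vehicle spot. After 18 h at 37 °C, inhibition zone diameters were measured with a ruler.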
For `C#CCCCOC(=O)[C@H]1O[C@@H](n2ccc(N)nc2=O)C=C[C@@H]1NC(=O)C[C@@H](N)CCN(C)C(=N)N`, the Activity was “Active”.

System: Enterococcus faecalis
Assay: Antibacterial activity against Enterococcus faecalis ATCC 29212 assessed as zone of inhibition incubated for 18 hrs by spot on lawn assay
Format: functional, organism-based
Conditions: not given
Summary of the method: as §1
With `C#CCCCOC(=O)[C@H]1O[C@@H](n2ccc(N)nc2=O)C=C[C@@H]1NC(=O)C[C@@H](N)CCN(C)C(=N)N` the Activity was “Active”.

System: Staphylococcus aureus
Assay: Antibacterial activity against methicillin resistant Staphylococcus aureus assessed as zone of inhibition incubated for 18 hrs by spot on lawn assay
Format: functional, organism-based
Conditions: not given
Summary of the method: as §2
For `C#CCCCOC(=O)[C@H]1O[C@@H](n2ccc(N)nc2=O)C=C[C@@H]1NC(=O)C[C@@H](N)CCN(C)C(=N)N`, the Activity was “Active”.

System: Staphylococcus aureus
Assay: Antibacterial activity against NorA deleted Staphylococcus aureus assessed as zone of inhibition incubated for 18 hrs by spot on lawn assay
Format: functional, organism-based
Conditions: not given
Summary of the method: as §1
In the case of `C#CCCCOC(=O)[C@H]1O[C@@H](n2ccc(N)nc2=O)C=C[C@@H]1NC(=O)C[C@@H](N)CCN(C)C(=N)N`, the Activity is reported as “Active”.

System: Staphylococcus aureus
Assay: Antibacterial activity against Staphylococcus aureus assessed as zone of inhibition incubated for 18 hrs by spot on lawn assay
Format: functional, organism-based
Conditions: not given
Summary of the method: as §1
In the case of `C#CCCCOC(=O)[C@H]1O[C@@H](n2ccc(N)nc2=O)C=C[C@@H]1NC(=O)C[C@@H](N)CCN(C)C(=N)N`, the Activity is reported as “Active”.

System: not listed separately
Assay: Cytotoxicity against human MRC5 cells incubated for 24 hrs by MTS assay
Format: toxicity, cell-based
Conditions: not given
Summary of the method: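 MRC-5 lung fibroblasts seeded 5000 per well; medium replaced with compound 16–192 μg mL−1 or matching 1:1 methanol:water vehicle; 24 h, then MTS 3–4 h; absorbance 490 nm; viability relative to untreated cells, normalized to vehicle; CC50 from two independent assays in duplicate, mean ± SD.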
Work on `C#CCCCOC(=O)[C@H]1O[C@@H](n2ccc(N)nc2=O)C=C[C@@H]1NC(=O)C[C@@H](N)CCN(C)C(=N)N` yielded a CC50 at 24 h of 50.4 µg/mL (≈ 103 µM).

System: Staphylococcus aureus
Assay: Antibacterial activity against NorA deleted Staphylococcus aureus incubated for 16 hrs by broth microdilution method
Format: functional, organism-based
Conditions: 16 h
Summary of the method: (§3)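 Cation-adjusted Mueller-Hinton broth microdilution. Overnight cultures from single colonies were diluted to OD600 0.004. Final compound range was 256–2 μg mL−1 in 1:1 methanol/water vehicle, with doxycycline and vehicle controls. Plates were incubated 16 h at 37 °C. OD600 was normalized to controls, and MIC was the lowest concentration inhibiting >90% growth. Two biological replicates in duplicate; reported as a range.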
Molecule `C#CCCCOC(=O)[C@H]1O[C@@H](n2ccc(N)nc2=O)C=C[C@@H]1NC(=O)C[C@@H](N)CCN(C)C(=N)N` has an IC50 of 36 µg/mL (≈ 73.7 µM).

Same assay, conditions: time 16 hrs
For `C#CCCCOC(=O)[C@H]1O[C@@H](n2ccc(N)nc2=O)C=C[C@@H]1NC(=O)C[C@@H](N)CCN(C)C(=N)N`, the MIC was 64 µg/mL (≈ 131 µM).

System: Staphylococcus aureus
Assay: Antibacterial activity against wild type Staphylococcus aureus 8810 incubated for 16 hrs by broth microdilution method
Format: functional, organism-based
Conditions: Staphylococcus aureus, 8810, 16 h
Summary of the method: as §3
In the case of `C#CCCCOC(=O)[C@H]1O[C@@H](n2ccc(N)nc2=O)C=C[C@@H]1NC(=O)C[C@@H](N)CCN(C)C(=N)N`, the IC50 is reported as 19.3 µg/mL (≈ 39.5 µM).

Same assay, conditions: Staphylococcus aureus, 8810; time 16 hrs
In the case of `C#CCCCOC(=O)[C@H]1O[C@@H](n2ccc(N)nc2=O)C=C[C@@H]1NC(=O)C[C@@H](N)CCN(C)C(=N)N`, the MIC is reported as 64 µg/mL (≈ 131 µM).

System: Staphylococcus aureus
Assay: Antibacterial activity against methicillin resistant Staphylococcus aureus ATCC 43300 incubated for 16 hrs by broth microdilution method
Format: functional, organism-based
Conditions: ATCC 43300, 16 h
Summary of the method: as §3
`C#CCCCOC(=O)[C@H]1O[C@@H](n2ccc(N)nc2=O)C=C[C@@H]1NC(=O)C[C@@H](N)CCN(C)C(=N)N` showed an IC50 of 29.2 µg/mL (≈ 59.8 µM).

Same assay, conditions: ATCC 43300, time 16 hrs
`C#CCCCOC(=O)[C@H]1O[C@@H](n2ccc(N)nc2=O)C=C[C@@H]1NC(=O)C[C@@H](N)CCN(C)C(=N)N` showed an MIC of 64 µg/mL (≈ 131 µM).

System: Klebsiella pneumoniae
Assay: Antibacterial activity against Klebsiella pneumoniae ATCC 29665 incubated for 16 hrs by broth microdilution method
Format: functional, organism-based
Conditions: ATCC 29665, 16 h
In the case of `C#CCCCOC(=O)[C@H]1O[C@@H](n2ccc(N)nc2=O)C=C[C@@H]1NC(=O)C[C@@H](N)CCN(C)C(=N)N`, the IC50 is reported as 92.3 µg/mL (≈ 189 µM).

Same assay, conditions: ATCC 29665, time 16 hrs
`C#CCCCOC(=O)[C@H]1O[C@@H](n2ccc(N)nc2=O)C=C[C@@H]1NC(=O)C[C@@H](N)CCN(C)C(=N)N` showed an MIC greater than 128 µg/mL.

System: Pseudomonas aeruginosa
Assay: Antibacterial activity against MexAB-OprM deleted Pseudomonas aeruginosa incubated for 16 hrs by broth microdilution method
Format: functional, organism-based
Conditions: 16 h
`C#CCCCOC(=O)[C@H]1O[C@@H](n2ccc(N)nc2=O)C=C[C@@H]1NC(=O)C[C@@H](N)CCN(C)C(=N)N` gave an IC50 of 74.3 µg/mL (≈ 152 µM).

Same assay, conditions: time 16 hrs
With `C#CCCCOC(=O)[C@H]1O[C@@H](n2ccc(N)nc2=O)C=C[C@@H]1NC(=O)C[C@@H](N)CCN(C)C(=N)N` the MIC was greater than 128 µg/mL.

System: Acinetobacter baumannii
Assay: Antibacterial activity against Acinetobacter baumannii ATCC 17978 incubated for 16 hrs by broth microdilution method
Format: functional, organism-based
Conditions: ATCC 17978, 16 h
Work on `C#CCCCOC(=O)[C@H]1O[C@@H](n2ccc(N)nc2=O)C=C[C@@H]1NC(=O)C[C@@H](N)CCN(C)C(=N)N` yielded an IC50 of 61.5 µg/mL (≈ 126 µM).

Same assay, conditions: ATCC 17978, time 16 hrs
With `C#CCCCOC(=O)[C@H]1O[C@@H](n2ccc(N)nc2=O)C=C[C@@H]1NC(=O)C[C@@H](N)CCN(C)C(=N)N` the MIC was greater than 128 µg/mL.

System: Candida albicans
Assay: Antifungal activity against Candida albicans incubated for 16 hrs by broth microdilution method
Format: functional
Conditions: not given
For `C#CCCCOC(=O)[C@H]1O[C@@H](n2ccc(N)nc2=O)C=C[C@@H]1NC(=O)C[C@@H](N)CCN(C)C(=N)N`, the MIC was greater than 128 µg/mL.

System: Saccharomyces cerevisiae
Assay: Antifungal activity against Saccharomyces cerevisiae incubated for 16 hrs by broth microdilution method
Format: functional
Conditions: not given
For `C#CCCCOC(=O)[C@H]1O[C@@H](n2ccc(N)nc2=O)C=C[C@@H]1NC(=O)C[C@@H](N)CCN(C)C(=N)N`, the MIC was 64 µg/mL (≈ 131 µM).

System: not listed separately
Assay: Selectivity index, ratio of CC50 for human MRC5 cells to IC50 for NorA deleted Staphylococcus aureus
Format: toxicity
Conditions: read-out: Ratio CC50/IC50
`C#CCCCOC(=O)[C@H]1O[C@@H](n2ccc(N)nc2=O)C=C[C@@H]1NC(=O)C[C@@H](N)CCN(C)C(=N)N` gave a selectivity ratio of 1.4.

System: not listed separately
Assay: Selectivity index, ratio of CC50 for human MRC5 cells to IC50 for Staphylococcus aureus
Format: toxicity
Conditions: read-out: Ratio CC50/IC50
With `C#CCCCOC(=O)[C@H]1O[C@@H](n2ccc(N)nc2=O)C=C[C@@H]1NC(=O)C[C@@H](N)CCN(C)C(=N)N` the selectivity ratio was 2.6.

System: not listed separately
Assay: Selectivity index, ratio of CC50 for human MRC5 cells to IC50 for methicillin resistant Staphylococcus aureus
Format: toxicity
Conditions: read-out: Ratio CC50/IC50
In the case of `C#CCCCOC(=O)[C@H]1O[C@@H](n2ccc(N)nc2=O)C=C[C@@H]1NC(=O)C[C@@H](N)CCN(C)C(=N)N`, the selectivity ratio is reported as 1.7.

System: not listed separately
Assay: Selectivity index, ratio of CC50 for human MRC5 cells to IC50 for Enterococcus faecalis ATCC 29212
Format: toxicity
Conditions: read-out: Ratio CC50/IC50
Work on `C#CCCCOC(=O)[C@H]1O[C@@H](n2ccc(N)nc2=O)C=C[C@@H]1NC(=O)C[C@@H](N)CCN(C)C(=N)N` yielded a selectivity ratio of 4.1.

System: not listed separately
Assay: Selectivity index, ratio of CC50 for human MRC5 cells to IC50 for vancomycin-resistant Enterococcus
Format: toxicity
Conditions: read-out: Ratio CC50/IC50
Work on `C#CCCCOC(=O)[C@H]1O[C@@H](n2ccc(N)nc2=O)C=C[C@@H]1NC(=O)C[C@@H](N)CCN(C)C(=N)N` yielded a selectivity ratio of 0.7.

System: not listed separately
Assay: Selectivity index, ratio of CC50 for human MRC5 cells to IC50 for Klebsiella pneumoniae ATCC 29665
Format: toxicity
Conditions: read-out: Ratio CC50/IC50
Work on `C#CCCCOC(=O)[C@H]1O[C@@H](n2ccc(N)nc2=O)C=C[C@@H]1NC(=O)C[C@@H](N)CCN(C)C(=N)N` yielded a selectivity ratio of 0.5.

System: not listed separately
Assay: Selectivity index, ratio of CC50 for human MRC5 cells to IC50 for MexAB-OprM deleted Pseudomonas aeruginosa
Format: toxicity
Conditions: read-out: Ratio CC50/IC50
`C#CCCCOC(=O)[C@H]1O[C@@H](n2ccc(N)nc2=O)C=C[C@@H]1NC(=O)C[C@@H](N)CCN(C)C(=N)N` gave a selectivity ratio of 0.7.

System: not listed separately
Assay: Selectivity index, ratio of CC50 for human MRC5 cells to IC50 for Acinetobacter baumannii ATCC 17978
Format: toxicity
Conditions: read-out: Ratio CC50/IC50
For `C#CCCCOC(=O)[C@H]1O[C@@H](n2ccc(N)nc2=O)C=C[C@@H]1NC(=O)C[C@@H](N)CCN(C)C(=N)N`, the selectivity ratio was 0.8.

System: Enterococcus faecalis
Assay: Antibacterial activity against Enterococcus faecalis ATCC 29212 incubated for 20 hrs by broth microdilution method
Conditions: ATCC 29212, 20 h
With `C#CCCCOC(=O)[C@H]1O[C@@H](n2ccc(N)nc2=O)C=C[C@@H]1NC(=O)C[C@@H](N)CCN(C)C(=N)N` the IC50 was 12.2 µg/mL (≈ 25 µM) and the MIC was 32 µg/mL (≈ 65.5 µM).

System: Enterococcus
Assay: Antibacterial activity against vancomycin-resistant Enterococcus incubated for 20 hrs by broth microdilution method
Conditions: not given
In the case of `C#CCCCOC(=O)[C@H]1O[C@@H](n2ccc(N)nc2=O)C=C[C@@H]1NC(=O)C[C@@H](N)CCN(C)C(=N)N`, the IC50 is reported as 72.1 µg/mL (≈ 148 µM) and the MIC is reported as 128 µg/mL (≈ 262 µM).
